# CHO-K1 Ca antag: nonselective inhibitor or artifact in parental CHO-K1 cells; ATP-induced calcium, Fluo-8 fluorescence; inhibition, % at 3 µM; actives 0.6% (n = 360,000); AID 602250;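 active = inhibition above a per-plate cutoff, the plate's mean sample inhibition plus 3 SD, cut at about 24% in these data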;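 also: 0% = DMSO plus EC80 ATP and 100% = DMSO alone without ATP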
# CHRM5 PAM: CHRM5 positive allosteric modulation; activation, % at 3 µM; P08912; actives 0.3% (n = 360,000); CHO-K1 hM5, Fluo-8 calcium, ACh EC20 PAM; 0% = ACh EC20, 100% = ACh EC100; AID 624038;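 active = activation above the run cutoff, the mean activation of all test compounds plus 3 SD, cut at about 18% in these data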
# Target sequence (P08912 whole entry, looked up): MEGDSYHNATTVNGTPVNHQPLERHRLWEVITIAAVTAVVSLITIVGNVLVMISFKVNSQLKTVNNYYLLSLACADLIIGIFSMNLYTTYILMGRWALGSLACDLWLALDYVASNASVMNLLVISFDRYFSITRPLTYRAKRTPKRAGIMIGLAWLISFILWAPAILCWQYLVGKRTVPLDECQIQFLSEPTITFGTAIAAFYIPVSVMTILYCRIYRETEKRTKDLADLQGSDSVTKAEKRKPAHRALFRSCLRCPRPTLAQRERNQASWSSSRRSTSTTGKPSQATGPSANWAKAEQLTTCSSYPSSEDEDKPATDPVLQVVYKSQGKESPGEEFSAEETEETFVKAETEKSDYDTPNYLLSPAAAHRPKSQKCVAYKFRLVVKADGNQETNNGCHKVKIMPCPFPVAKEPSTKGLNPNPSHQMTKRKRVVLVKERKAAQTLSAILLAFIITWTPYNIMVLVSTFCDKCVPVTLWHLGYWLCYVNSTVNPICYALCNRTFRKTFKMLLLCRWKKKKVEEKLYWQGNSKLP
#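 System – CHO-K1 hM5 cells · Compound – 3 µM, single dose · Incubation – compound preincubation 140 s before EC20 acetylcholine addition · Technique – Fluo-8 calcium fluorescence · Measure – Max/basal fluorescence ratio as % of EC20–EC100 ACh window · Benchmarks – low control EC20 acetylcholine (0%), high control EC100 acetylcholine (100%) · Replication – singlicate, one well per test compound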
# CHRM5 agonist: agonists of human muscarinic M5 receptor (CHRM5). P08912. CHO-K1 hM5 cells, Fluo-8 calcium fluorescence; 0% DMSO wells, 100% maximal acetylcholine response. activation, % at 3 µM. actives 0.19% (n = 360,000). AID 624037;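 active = activation above the run's mean over test compounds plus 3 SD, cut at about 23% in these data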;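 also: signal is peak over basal fluorescence ratio across the kinetic read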
# M1 ag parental: M1 agonist counterscreen hit in parental CHO-K1 cells. activation, % at 3 µM. Fluo-8 calcium fluorescence; scaled to maximal ATP response, vehicle zero. actives 0.48% (n = 360,000). AID 602248; in the data active = activation above about 15%;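 also: untransfected CHO-K1 host cells lacking M1 receptor as counterscreen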
# CHRM5 antagonist: CHRM5 antagonism in calcium assay; P08912; CHO-hM5 cells, Fluo-8 calcium fluorescence, ACh EC80; inhibition, % at 3 µM; actives 0.59% (n = 360,000); AID 624040;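 active = inhibition above a per-plate cutoff, the mean of that plate's test compounds plus 3 SD, cut at about 27% in these data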;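 also: 0% = acetylcholine EC80 with DMSO and 100% = DMSO without agonist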
# CHO-K1 Ca PAM: M1 PAM counterscreen hit in parental CHO-K1 cells; ATP EC20, Fluo-8 calcium fluorescence; 0% at ATP EC20, 100% at ATP max; AID 602247; actives 0.02% (n = 360,000); activation, % at 3 µM;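 active = activation above the run cutoff, the mean activation of all test compounds plus 3 SD, cut at about 40% in these data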;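 also: peak over basal fluorescence ratio in a 140 s read after ATP addition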
# The depositor's hits bear a star; . = not tested or not shown; ! = not active in a repeat. Most compounds without a hit are left out; they make up all but 1.7% or so of the library.
SMILES,CHO-K1 Ca antag,CHRM5 PAM,CHRM5 agonist,M1 ag parental,CHRM5 antagonist,CHO-K1 Ca PAM
S=C(NCc1ccncc1)Nc1cc(Cl)cc(Cl)c1,27.3*,-23.3,2.6,13.3,26.3,-13.9
COc1ccc(N2C(=O)CC(Sc3nc4ccccc4s3)C2=O)cc1OC (stereo unspecified),5.3,-6.1,1.6,2.5,3.9,11.8
CNC(=O)c1cc(Oc2ccc(NC(=O)Nc3ccc(Cl)c(C(F)(F)F)c3)cc2)ccn1,18.1,-31.5,3.0,11.9,29.6*,-8.2
Cc1ccc(C(C)C)c(OCCCn2ccnc2C)c1,-10.0,-17.8,-6.9,1.3,90.8*,12.4
O=C(CCn1cnc2ccccc2c1=O)Nc1ccc2c(c1)OCCO2,4.6,24.8*,-5.3,0.4,-8.4,-1.6
CC(C)(C)NC(=O)c1nc2ccccc2s1,6.5,-3.7,-2.4,0.0,1.7,-4.9
Cc1ccc(SCCC(=O)N2CCC(C)CC2)cc1,-8.3,-3.8,-4.7,0.1,0.1,18.4
CCNC(=S)NNC(=O)c1ccc(OC)cc1,0.7,3.2,0.9,-0.7,-12.0,-5.9
COc1ccc(S(=O)(=O)N(CC(=O)NCC2CCCO2)c2ccc(F)cc2)cc1OC (stereo unspecified),25.8*,-4.8,1.3,0.8,5.7,-6.4
CCCCOc1ccc(-c2c(C#N)c(N)nc(SCC(N)=O)c2C#N)cc1,-13.2,1.7,2.3,0.4,13.0,12.3
CCOC(=O)Cc1csc(SCC(=O)Nc2cc(Cl)ccc2Oc2ccccc2)n1,28.6*,-15.8,-3.5,7.0,20.3,1.1
CCCn1c(SCC(=O)Nc2ccccc2Cl)nc(O)cc1=O,7.1,-15.4,16.2,3.0,7.1,-5.8
CCNC(=O)c1cc(Br)ccc1Cl,24.0*,1.2,0.1,-0.3,-4.6,10.0
CCCCOC(=O)CSc1nc(N)c(C#N)c(-c2ccc(OC)cc2)c1C#N,-20.2,23.1*,-4.1,-0.4,-21.2,12.4
NS(=O)(=O)c1ccc(NC(=S)Nc2ccc(C(=O)N3CCCCC3)cc2)cc1,10.0,-6.9,-5.0,15.8*,10.2,17.1
NS(=O)(=O)c1ccc(CCNC(=O)CNC(=O)c2ccccc2F)cc1,-1.9,2.9,-2.7,-0.2,4.8,0.1
Cc1ccc(S(=O)(=O)N2CCC(C(=O)N3Cc4ccccc4C3)CC2)cc1,-6.2,18.8*,-5.0,0.9,-9.8,17.4
COc1ccc(OCCNS(=O)(=O)c2ccccc2)cc1,-6.3,-3.6,-3.6,2.0,-1.1,21.1
COc1ccc(Nc2nc(Nc3ccc(OC)cc3)nc(-n3[nH]c(=O)c(C)c3C)n2)cc1,11.7,-17.0,-2.7,2.6,30.6*,7.5
COc1ccc(C2CC(c3cccs3)=NN2C(=O)CSc2nncn2C)cc1OC (stereo unspecified),-12.7,4.3,-3.1,-0.4,6.7,1.4
COc1ccc(O)c(/C=N/n2c(-c3ccco3)csc2=Nc2cccnc2)c1,28.3*,-7.3,-1.3,0.3,7.0,-15.0
COc1ccc(-c2nnc(SCC(=O)c3cccs3)n2-c2ccc(Cl)cc2)cc1,-10.4,-4.4,-4.3,0.5,-0.5,28.3
CC(C)C[C@H]1CN=C(N(C)C)N1CCc1cccc(F)c1,-14.5,-0.4,-12.1,0.4,-0.3,-12.1
CCC(=O)c1cn(CC(=O)Nc2ccccc2)c2ccccc12,25.5*,-4.9,-0.9,0.3,4.4,-5.4
CCOC(=O)c1cc(-c2ccccc2)sc1NC(=O)C(C)OC(=O)c1cccc(S(=O)(=O)N(C)C)c1 (stereo unspecified),15.0,19.9*,-1.2,-0.2,7.1,-10.9
SMILES,CHO-K1 Ca antag,CHRM5 PAM,CHRM5 agonist,M1 ag parental,CHRM5 antagonist,CHO-K1 Ca PAM
CC(C)CN(C(=O)CCNC(=O)c1ccc(Cl)cc1)C1CCS(=O)(=O)C1 (stereo unspecified),-5.0,18.3*,1.0,0.9,-8.0,11.5
CCOC(=O)C1CCCN(c2nc3c(C)cccn3c(=O)c2/C=C(\C#N)C(=O)NCc2ccco2)C1 (stereo unspecified),-18.0,-27.0,31.0*,1.6,12.8,10.1
Cc1cc(C)cc(-n2c(C)cc(/C=N/NC(=O)c3cccc([N+](=O)[O-])c3C)c2C)c1,1.5,-9.5,-7.2,0.3,-0.2,0.9
CCOc1ccccc1C1C(C(N)=O)=C(C)Nc2nc(CCCO)nn21 (stereo unspecified),26.7*,-2.4,-0.9,-0.4,-4.2,-8.6
CCN(C1CCCCC1)S(=O)(=O)c1ccc(S(=O)(=O)NCc2ccncc2)cc1,-14.8,-25.8,11.3,18.1*,29.1*,-5.8
CN(Cc1cn[nH]c1-c1ccc(-c2ccccc2)cc1)CC1CCOCC1,-2.0,1.9,-0.3,16.7*,-3.6,21.4
Cc1cc2c(NCCc3ccccc3)ncnc2s1,23.7*,-23.4,0.5,12.5,6.8,-15.8
Cc1ccc(C(=O)/C=C/NCc2ccc(F)cc2)cc1,25.0*,-0.2,-0.8,0.0,6.4,-6.0
CCCCCCCCCCOC(=O)Cn1c(COc2ccccc2C)[n+](C)c2ccccc21,-0.9,-33.0,-26.8,0.3,52.9*,4.3
O=C(NCc1cccs1)c1cc(-c2cccs2)on1,-6.9,-1.8,0.5,0.7,10.1,0.1
Cc1ccc(S(=O)(=O)N2CCCC(C(=O)N3CCN(c4ccccc4)CC3)C2)cc1 (stereo unspecified),-2.0,-12.1,-6.0,6.0,29.2*,-7.7
Cc1sc2ncnc(N3CCC(C(=O)N(C)CC(=O)Nc4ccccc4Cl)CC3)c2c1C,7.0,-16.1,-0.8,8.0,-0.8,-3.5
C=CCNC(=O)c1ccc(Cn2c(=S)[nH]c3cc4c(cc3c2=O)OCO4)cc1,5.0,1.0,-1.2,0.2,-0.8,-1.9
O=C(Nc1cccc(F)c1)c1c(F)c(F)c(F)c(F)c1F,24.1*,-13.8,-0.4,5.9,12.4,-6.2
CCc1cc(=O)[nH]c(SCCc2ccccc2)n1,-15.0,0.1,-1.5,0.3,-7.8,10.1
O=C(CCN=C1NS(=O)(=O)c2ccccc21)OCC(=O)c1ccc(F)cc1,-3.1,1.0,5.6,3.5,1.7,-2.7
CC(C)Oc1ccc(C(CC(=O)O)NC(=O)Cc2ccc(Cl)cc2)cc1 (stereo unspecified),0.5,-16.9,2.4,5.4,7.8,17.0
CC(=O)Oc1ccc2c(c1)c(C(C)=O)c(C)n2C,-9.5,-0.7,2.5,0.5,-0.8,7.0
CCCOc1ccc(NC(=O)c2c(-c3ccccc3)noc2C)cc1,-5.7,2.7,-1.0,-0.1,2.9,15.8
C=CCc1ccccc1OCCn1nnc2ccccc21,-2.4,1.9,0.1,3.2,0.6,13.1
